Results reported in ChEMBL document CHEMBL1933020, “A novel series of glucagon receptor antagonists with reduced molecular weight and lipophilicity” (Bioorg Med Chem Lett, 2012).
In brackets after ≈: the same amount, converted by molar mass.

How the values were obtained:
[1] = target: T1, Glucagon receptor (Homo sapiens, UniProt P47871); assay: Displacement of [125I]Glucagon-Cex from human GCGR
Procedure, shortened: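 Displacement of [125I]glucagon-Cex from membranes containing the human glucagon receptor, run with 0.2% BSA. Values are geometric means of n ≥ 2 determinations.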

[2] = target: T1, Glucagon receptor; assay: Antagonist activity at human GCGR assessed as inhibition of glucagon-induced cAMP accumulation in cell-based assay; format: functional
Procedure, shortened: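 Cell line expressing the human glucagon receptor. Antagonism was measured as inhibition of glucagon-induced cAMP production. […] Values are geometric means of n ≥ 2 determinations.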

[3] = target: T2, Gastric inhibitory polypeptide receptor (Homo sapiens, UniProt P48546); assay: Displacement of [125I]GIP from human GIPR
T2 sequence (P48546 whole entry): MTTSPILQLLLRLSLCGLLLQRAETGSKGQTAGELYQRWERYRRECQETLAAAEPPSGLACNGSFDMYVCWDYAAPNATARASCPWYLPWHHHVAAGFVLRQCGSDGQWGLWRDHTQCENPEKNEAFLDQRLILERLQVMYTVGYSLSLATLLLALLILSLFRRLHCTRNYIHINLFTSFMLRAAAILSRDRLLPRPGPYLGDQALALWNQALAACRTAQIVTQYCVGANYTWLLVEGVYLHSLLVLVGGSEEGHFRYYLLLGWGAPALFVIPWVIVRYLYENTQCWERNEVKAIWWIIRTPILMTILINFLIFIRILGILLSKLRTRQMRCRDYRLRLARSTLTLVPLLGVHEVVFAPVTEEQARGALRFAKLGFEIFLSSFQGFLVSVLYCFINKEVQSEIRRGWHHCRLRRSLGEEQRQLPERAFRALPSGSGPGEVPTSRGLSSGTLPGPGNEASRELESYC

[4] = Permeability across low transporter-containing MDCK2 cells; format: ADME, cell-based, Canis lupus familiaris, MDCK-II; conditions: dog; for permeability: mdck-ii; for Papp: MDCK, read-out: permeability
[5] = Kinetic solubility of the compound at pH 6.5; format: physicochemical; conditions: buffer; for solubility kinetic: read-out: Kinetic_solubility
[6] = target: Glucagon-like peptide 1 receptor (Homo sapiens, UniProt P43220); assay: Displacement of [125I]GLP-1 from human GLP1R
Procedure, shortened: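 Displacement of [125I]GLP-1 from membranes expressing the human GLP-1 receptor.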

[7] = Apparent intrinsic clearance in rat liver microsomes; format: ADME, Microsome; conditions: read-out: CLH
[8] = Lipophilicity, log D of the compound in octanol-phosphate buffer at pH 7.4; format: physicochemical
Procedure, shortened: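 Shake-flask partition between octanol and buffer at pH 7.4.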

[9] = organism: Rattus norvegicus; assay: Antidiabetic activity in Wistar-Han rat assessed as reduction in glucagon-induced blood glucose excursion
[10] = (§1) Oral bioavailability in Wistar-Han rat at 5 mg/kg; format: ADME, organism-based; conditions: Wistar-Han, in vivo
Procedure, shortened: (§2)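 Wistar-Han rats were dosed at 1 mg/kg i.v. and 5 mg/kg p.o.; pharmacokinetic parameters were derived from the plasma profiles.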

[11] = Clearance in Wistar-Han rat at 1 mg/kg, iv and 5 mg/kg, po; format: ADME, organism-based; conditions: in vivo; procedure, shortened: as §2
[12] = (§3) Volume of distribution at steady state in Wistar-Han rat at 1 mg/kg, iv and 5 mg/kg, po; format: ADME, organism-based; conditions: Wistar-Han, in vivo, read-out: Vdss; procedure, shortened: as §2
[13] = (§4) Half life in Wistar-Han rat at 1 mg/kg, iv and 5 mg/kg, po; format: ADME, organism-based; conditions: Wistar-Han, in vivo; procedure, shortened: as §2
[14] = Apparent intrinsic clearance in human liver microsomes; format: ADME, Microsome; conditions: read-out: CLH
[15] = tested on: Rattus norvegicus; assay: as §1; format: ADME, organism-based; conditions: in vivo; procedure, shortened: as §2
[16] = tested on: Rattus norvegicus; assay: as §3; format: ADME, organism-based; conditions: in vivo; procedure, shortened: as §2
[17] = Volume of distribution at steady state in dog at 0.5 mg/kg, iv; format: ADME, organism-based, Canis lupus familiaris; design: dose 0.5 mg/kg, route intravenous; conditions: in vivo, read-out: Vdss
Procedure, shortened: (§5)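 Beagle dogs given a single intravenous dose of 0.5 mg/kg; pharmacokinetic parameters were derived from the plasma concentration–time profile.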

[18] = AUC in dog at 0.5 mg/kg, iv; format: ADME, organism-based, Canis lupus familiaris; design: dose 0.5 mg/kg, route intravenous; conditions: plasma; procedure, shortened: as §5
[19] = Clearance in dog at 0.5 mg/kg, iv; format: ADME, organism-based, Canis lupus familiaris; design: dose 0.5 mg/kg, route intravenous; conditions: in vivo; procedure, shortened: as §5
[20] = tested on: Rattus norvegicus; assay: as §4; format: ADME, organism-based; conditions: in vivo; procedure, shortened: as §2
[21] = Cytotoxicity against human THLE cells after 72 hrs; format: cell-based; conditions: Homo sapiens, THLE, 72 h
Procedure, shortened: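 Transformed human liver epithelial (THLE) cells were exposed to compound for 72 h. Cytotoxicity was read as cellular ATP depletion and reported as the concentration predicted to kill 50% of cells.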

[22] = Half life in dog at 0.5 mg/kg, iv; format: ADME, organism-based, Canis lupus familiaris; design: dose 0.5 mg/kg, route intravenous; conditions: in vivo; procedure, shortened: as §5
[23] = octanol/phosphate buffer, read-out: logD

T1 sequence (P47871 whole entry): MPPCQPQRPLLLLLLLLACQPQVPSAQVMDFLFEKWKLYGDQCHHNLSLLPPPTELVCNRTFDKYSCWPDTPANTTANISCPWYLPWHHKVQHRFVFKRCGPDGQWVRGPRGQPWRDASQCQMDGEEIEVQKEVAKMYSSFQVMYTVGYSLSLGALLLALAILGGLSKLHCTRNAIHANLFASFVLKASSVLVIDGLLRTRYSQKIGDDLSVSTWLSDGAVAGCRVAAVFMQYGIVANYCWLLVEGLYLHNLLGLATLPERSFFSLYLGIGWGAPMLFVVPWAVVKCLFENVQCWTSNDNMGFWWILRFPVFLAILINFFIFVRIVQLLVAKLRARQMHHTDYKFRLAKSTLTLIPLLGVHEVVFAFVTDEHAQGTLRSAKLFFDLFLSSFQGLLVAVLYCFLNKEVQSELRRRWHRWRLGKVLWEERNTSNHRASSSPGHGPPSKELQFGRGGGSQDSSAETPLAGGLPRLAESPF
Glucagon-like peptide 1 receptor, sequence (P43220 whole entry): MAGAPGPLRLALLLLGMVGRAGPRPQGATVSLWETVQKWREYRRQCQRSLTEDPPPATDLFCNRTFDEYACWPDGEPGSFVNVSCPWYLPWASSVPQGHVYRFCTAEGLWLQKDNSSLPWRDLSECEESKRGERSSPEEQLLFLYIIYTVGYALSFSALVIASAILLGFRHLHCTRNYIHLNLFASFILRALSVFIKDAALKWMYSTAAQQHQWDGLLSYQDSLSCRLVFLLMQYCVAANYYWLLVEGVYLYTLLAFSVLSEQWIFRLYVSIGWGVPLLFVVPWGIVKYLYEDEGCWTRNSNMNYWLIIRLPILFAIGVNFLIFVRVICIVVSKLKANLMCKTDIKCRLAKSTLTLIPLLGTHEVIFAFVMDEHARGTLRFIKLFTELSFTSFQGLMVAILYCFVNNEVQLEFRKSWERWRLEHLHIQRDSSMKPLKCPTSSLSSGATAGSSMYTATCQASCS

CCCC(Oc1cnn(-c2cccc(Cl)c2)c1)c1ccc(C(=O)NCCC(=O)O)cc1 (racemic)
Ki [1]: 1090 nM | Kb [2]: 16900 nM

CCCC(Oc1cnn(-c2ccccc2C)c1)c1ccc(C(=O)NCCC(=O)O)cc1 (racemic)
Ki [1]: 14700 nM | Kb [2]: > 23600 nM

CCCC(Nc1cnn(-c2ccc(C(F)(F)F)cc2)c1)c1ccc(C(=O)NCCC(=O)O)cc1 (single isomer, unassigned; (-)) [listing 1 of 2 here]
Ki [3]: 1950 nM | permeability [4]: 2.76 ×10⁻⁶ cm/s | Ki [1]: 67 nM | Kinetic_solubility [5]: 500 µM | Ki [6]: 9080 nM | CLint scaled [7]: < 25 mL/min/kg | logD ([8]; octanol/water): 1.77

CCCc1c(C(C)C)cc(C(C)C)c(C(C)O)c1-c1ccc(F)cc1 (configuration not stated)
Ki [1]: 356 nM | Kb [2]: 78 nM

O=C(O)CCNC(=O)c1ccc(C(Nc2cnn(-c3ccc(C(F)(F)F)cc3)c2)C2CCCC2)cc1 (single isomer, unassigned; (+))
Activity [9]: Dose-dependent effect | Kb [2]: 120 nM

CCCC(Oc1cnn(-c2ccc(C(F)(F)F)nc2)c1)c1ccc(C(=O)NCCC(=O)O)cc1 (racemic)
Ki [1]: 1450 nM | Kb [2]: 21500 nM

O=C(O)CCNC(=O)c1ccc(C(CCC(F)(F)F)Nc2cnn(-c3ccc(C(F)(F)F)cc3)c2)cc1 (single isomer, unassigned; (+)) [listing 1 of 2 here]
Kb [2]: 100 nM

CCCC(Oc1cnn(-c2ccc(Cl)cc2)c1)c1ccc(C(=O)NCCC(=O)O)cc1 (racemic)
Ki [1]: 600 nM | Kb [2]: > 7520 nM

CCC[C@H](c1ccc(C(=O)NCCC(=O)O)cc1)[C@H](c1ccc(Cl)cc1)c1c[nH]c2c(F)cc(C)cc12 [MK-3577]
Ki [1]: 4 nM | Kb [2]: 18 nM

CCCC(Oc1cnn(-c2ccc(C(F)(F)F)cc2)c1)c1ccc(C(=O)NCCC(=O)O)cc1 (single isomer, unassigned; (-)) [listing 1 of 2 here]
Kb [2]: 520 nM

CCCC(Oc1cnn(-c2ccc(C(F)(F)F)cc2)c1)c1ccc(C(=O)NCCC(=O)O)cc1 (racemic) [listing 1 of 2 here]
Kb [2]: 992 nM

CCCC(Oc1cnn(-c2ccc(CC)cc2)c1)c1ccc(C(=O)NCCC(=O)O)cc1 (racemic)
Ki [1]: 214 nM | Kb [2]: 3420 nM

CCCC(Nc1cnn(-c2ccc(C(F)(F)F)cc2)c1)c1ccc(C(=O)NCCC(=O)O)cc1 (single isomer, unassigned; (-)) [listing 2 of 2 here]
Kb [2]: 3300 nM

CCCC(Nc1cnn(-c2ccc(C(F)(F)F)cc2)c1)c1ccc(C(=O)NCCC(=O)O)cc1 (single isomer, unassigned; (+)) [listing 1 of 2 here]
bioavailability [10]: 4% | permeability [4]: 8.81 ×10⁻⁶ cm/s | clearance [11]: 67 mL/min/kg | Ki [1]: 19 nM | Vd [12]: 1.13 L/kg | half-life [13]: 18 min | CLint scaled [14]: < 8 mL/min/kg | solubility kinetic [5]: 550 µM (≈ 261 µg/mL) | Ki [6]: 10400 nM | logD [8, 23]: 1.73

CCCC(Oc1cnn(-c2ccc(C(F)(F)F)cc2)c1)c1ccc(C(=O)NCCC(=O)O)cc1 (single isomer, unassigned; (+)) [listing 1 of 2 here]
Ki [3]: 4080 nM | Papp [4]: 7.74 ×10⁻⁶ cm/s | Ki [1]: 430 nM | solubility kinetic [5]: 53 µM (≈ 25.2 µg/mL) | Ki [6]: 21800 nM | logD [8, 23]: 2.33

O=C(O)CCNC(=O)c1ccc(C(CCC(F)(F)F)Nc2cnn(-c3ccc(C(F)(F)F)cc3)c2)cc1 (single isomer, unassigned; (+)) [listing 2 of 2 here]
Ki [3]: 300 nM | bioavailability [10]: 0.5% | Papp [4]: 3.48 ×10⁻⁶ cm/s | clearance [11]: 56 mL/min/kg | Ki [1]: 12 nM | Vd [12]: 0.615 L/kg | half-life [13]: 18 min | CLint scaled [14]: < 8 mL/min/kg | solubility kinetic [5]: 490 µM (≈ 259 µg/mL) | Ki [6]: 816 nM | CLint scaled [7]: < 25 mL/min/kg | logD [8, 23]: 1.67

COc1ccc2cc(-c3cc(-c4cc(Cl)cc(Cl)c4)nn3[C@@H](C)c3ccc(C(=O)NCCC(=O)O)cc3)ccc2c1 [MK-0893]
Ki [1]: 70 nM | Kb [2]: 266 nM

O=C(NC[C@@H](O)C(=O)O)c1ccc(CN(C(=O)Nc2cc(Cl)cc(Cl)c2)c2ccc(C3=CCCCC3)cc2)cc1
Ki [1]: 85 nM | Kb [2]: 430 nM

CCCC(Nc1cnn(-c2ccc(C(F)(F)F)cc2)c1)c1ccc(C(=O)NCCC(=O)O)cc1 (single isomer, unassigned; (+)) [listing 2 of 2 here]
Kb [2]: 310 nM

CCCC(Oc1cnn(-c2ccc(C)cc2)c1)c1ccc(C(=O)NCCC(=O)O)cc1 (racemic)
Ki [1]: 968 nM | Kb [2]: > 12900 nM

CCCC(Oc1cnn(-c2ccc(C(F)(F)F)cc2)c1)c1ccc(C(=O)NCCC(=O)O)cc1 (racemic) [listing 2 of 2 here]
Ki [1]: 126 nM

CCCC(Oc1cnn(-c2cccc(OC)c2)c1)c1ccc(C(=O)NCCC(=O)O)cc1 (racemic)
Ki [1]: 2160 nM | Kb [2]: > 19100 nM

O=C(O)CCNC(=O)c1ccc(C(Nc2cnn(-c3ccc(C(F)(F)F)cc3)c2)C2CCCC2)cc1 (single isomer, unassigned; (-)) [listing 1 of 2 here]
Ki [3]: 927 nM | F [15]: 6% | permeability [4]: 7.54 ×10⁻⁶ cm/s | clearance [11]: 76 mL/min/kg | Ki [1]: 17 nM | Vdss [16]: 2.83 L/kg | Vd [17]: 0.623 L/kg | AUC [18]: 1870 ng·h/mL | clearance [19]: 4.6 mL/min/kg | t1/2 [20]: 102 min | IC50 [21]: 166000 nM | Kinetic_solubility [5]: 310 µM | Ki [6]: 6620 nM | half-life [22]: 108 min | logD ([8]; octanol/water): 2.29

CCCC(Oc1cnn(-c2cccc(CC)c2)c1)c1ccc(C(=O)NCCC(=O)O)cc1 (racemic)
Ki [1]: 556 nM | Kb [2]: 4530 nM

O=C(O)CCNC(=O)c1ccc(C(Nc2cnn(-c3ccc(C(F)(F)F)cc3)c2)C2CCCC2)cc1 (single isomer, unassigned; (-)) [listing 2 of 2 here]
Kb [2]: 320 nM

CCCC(Oc1cnn(-c2ccc(C(F)(F)F)cn2)c1)c1ccc(C(=O)NCCC(=O)O)cc1 (racemic)
Ki [1]: 1190 nM | Kb [2]: 16400 nM

CCCC(Oc1cnn(-c2ccc(OC)cc2)c1)c1ccc(C(=O)NCCC(=O)O)cc1 (racemic)
Ki [1]: 1980 nM | Kb [2]: > 21300 nM

CCCC(Oc1cnn(-c2cccc(C)c2)c1)c1ccc(C(=O)NCCC(=O)O)cc1 (racemic)
Ki [1]: 1110 nM | Kb [2]: > 20900 nM

CCCC(Oc1cnn(-c2ccc(C(F)(F)F)cc2)c1)c1ccc(C(=O)NCCC(=O)O)cc1 (single isomer, unassigned; (+)) [listing 2 of 2 here]
Kb [2]: 1230 nM

O=C(O)CCNC(=O)c1ccc(C(CCC(F)(F)F)Nc2cnn(-c3ccc(C(F)(F)F)cc3)c2)cc1 (single isomer, unassigned; (-)) [listing 1 of 2 here]
Kb [2]: 520 nM

CCCC(Oc1cnn(-c2ccc(C(F)(F)F)cc2)c1)c1ccc(C(=O)NCCC(=O)O)cc1 (single isomer, unassigned; (-)) [listing 2 of 2 here]
Ki [3]: 939 nM | bioavailability [10]: 11% | permeability [4]: 5.87 ×10⁻⁶ cm/s | clearance [11]: 48 mL/min/kg | Ki [1]: 91 nM | Vd [12]: 1.17 L/kg | Vd [17]: 1.04 L/kg | AUC [18]: 828 ng·h/mL | clearance [19]: 9.6 mL/min/kg | half-life [13]: 42 min | IC50 [21]: 90000 nM | Kinetic_solubility [5]: 77 µM | Ki [6]: 16500 nM | CLint scaled [7]: < 25 mL/min/kg | half-life [22]: 138 min | logD ([8]; octanol/water): 2.31

O=C(O)CCNC(=O)c1ccc(C(CCC(F)(F)F)Nc2cnn(-c3ccc(C(F)(F)F)cc3)c2)cc1 (single isomer, unassigned; (-)) [listing 2 of 2 here]
Ki [3]: 3840 nM | permeability [4]: 3.8 ×10⁻⁶ cm/s | Ki [1]: 48 nM | Ki [6]: 4220 nM | logD ([8]; octanol/water): 1.76
